Measurements published in ChEMBL document CHEMBL4342496, “Design, Synthesis, Dynamic Docking, Biochemical Characterization, and in Vivo Pharmacokinetics Studies of Novel Topoisomerase II Poisons with Promising Antiproliferative Activity” (J Med Chem, 2020).
The source made the active and inactive calls. The rule behind the calls is not given here.

Assays:
[1] = biological target: T1, DNA topoisomerase 2-alpha (Homo sapiens, UniProt P11388); test: Poison activity at human topo2alpha assessed as induction of accumulation of topo-2/DNA cleavage complex formation at 200 uM using […] plasmid incubated for 6 mins by SYBR safe DNA stain based cleavage complex formation assay
Procedure, shortened: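 Test compound at 200 μM was incubated with 1 U topoisomerase II and 500 ng […] plasmid for 6 min at 37 °C, with 1% DMSO final; vehicle and no-enzyme lanes served as controls. Products were run on a 1% agarose gel with SYBR Safe stain. The band intensity of linear DNA (form III) was quantified and normalized.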

[2] = Kinetic solubility in neutral buffer; format: physicochemical
Procedure, shortened: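 Kinetic solubility measured in aqueous buffer at pH 7.4.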

[3] = Half life in mouse liver microsomes; format: ADME, Microsome
[4] = Half life in mouse plasma; format: ADME, cell-free
[5] = biological target: T1, DNA topoisomerase 2-alpha; test: Inhibition of human topo2alpha by plasmid relaxation assay
[6] = Plasma concentration in mouse at 10 mg/kg, po after 1 hr; format: ADME, organism-based
Procedure, shortened: (§1)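 Mice dosed orally at 10 mg/kg, with n = 3 animals per time point. Plasma concentration was followed over time, with sampling to at least 6 h.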

[7] = Plasma concentration in mouse at 10 mg/kg, po after 6 hrs; format: ADME, organism-based; procedure, shortened: as §1

T1 sequence (P11388 whole entry): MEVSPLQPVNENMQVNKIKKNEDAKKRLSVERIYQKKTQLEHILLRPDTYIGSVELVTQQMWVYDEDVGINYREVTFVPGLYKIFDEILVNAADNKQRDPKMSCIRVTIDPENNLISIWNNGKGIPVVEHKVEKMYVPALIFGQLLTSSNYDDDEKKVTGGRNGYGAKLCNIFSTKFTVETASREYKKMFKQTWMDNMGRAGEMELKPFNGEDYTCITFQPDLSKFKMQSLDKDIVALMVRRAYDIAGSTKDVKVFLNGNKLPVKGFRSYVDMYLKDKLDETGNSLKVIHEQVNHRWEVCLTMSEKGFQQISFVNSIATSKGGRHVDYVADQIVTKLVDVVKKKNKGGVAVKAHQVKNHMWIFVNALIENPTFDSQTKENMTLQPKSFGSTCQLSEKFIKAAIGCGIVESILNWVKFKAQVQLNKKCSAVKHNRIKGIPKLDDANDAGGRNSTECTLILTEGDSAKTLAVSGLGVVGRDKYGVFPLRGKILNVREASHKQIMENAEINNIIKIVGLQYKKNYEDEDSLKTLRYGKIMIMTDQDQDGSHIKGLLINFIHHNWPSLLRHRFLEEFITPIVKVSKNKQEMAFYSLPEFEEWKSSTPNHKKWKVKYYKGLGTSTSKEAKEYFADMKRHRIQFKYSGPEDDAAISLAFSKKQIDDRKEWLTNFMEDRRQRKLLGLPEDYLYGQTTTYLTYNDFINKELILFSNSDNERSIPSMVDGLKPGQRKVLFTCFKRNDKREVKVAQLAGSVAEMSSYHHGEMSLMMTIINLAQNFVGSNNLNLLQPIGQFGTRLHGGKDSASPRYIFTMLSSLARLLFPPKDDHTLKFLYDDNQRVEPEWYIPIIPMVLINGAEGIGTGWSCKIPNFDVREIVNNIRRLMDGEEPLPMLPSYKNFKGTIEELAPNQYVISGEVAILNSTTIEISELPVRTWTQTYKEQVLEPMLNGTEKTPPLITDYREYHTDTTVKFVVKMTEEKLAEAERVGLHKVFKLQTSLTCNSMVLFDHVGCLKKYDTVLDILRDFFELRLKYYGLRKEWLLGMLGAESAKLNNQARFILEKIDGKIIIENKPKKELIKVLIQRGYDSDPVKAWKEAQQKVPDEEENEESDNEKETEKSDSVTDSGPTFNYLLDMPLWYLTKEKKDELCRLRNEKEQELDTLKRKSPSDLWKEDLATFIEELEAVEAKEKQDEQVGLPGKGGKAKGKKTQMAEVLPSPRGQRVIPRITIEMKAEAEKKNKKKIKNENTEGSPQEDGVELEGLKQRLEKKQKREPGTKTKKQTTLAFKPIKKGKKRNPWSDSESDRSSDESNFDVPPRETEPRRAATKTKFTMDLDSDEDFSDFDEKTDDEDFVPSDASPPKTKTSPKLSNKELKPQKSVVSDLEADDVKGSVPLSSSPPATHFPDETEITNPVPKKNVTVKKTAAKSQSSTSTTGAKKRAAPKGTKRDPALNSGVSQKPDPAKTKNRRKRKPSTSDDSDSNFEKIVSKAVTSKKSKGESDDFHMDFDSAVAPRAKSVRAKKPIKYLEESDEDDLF

| Compound | Activity [1] | Kinetic_solubility [2] | half-life [3] | half-life [4] | IC50 [5] | concentration at 1 h [6] | concentration at 6 h [7] |
| --- | --- | --- | --- | --- | --- | --- | --- |
| O=C(Nc1cccc(OC(F)F)c1)c1c(O)n(-c2ccccc2)c(=S)n(-c2ccccc2)c1=O | Active | 208 µM | > 60 min | > 120 min | – | – | – |
| COc1cccc(CCNC(=O)c2c(O)n(-c3ccccc3)c(=S)n(-c3ccccc3)c2=O)c1 | – | – | > 60 min | > 120 min | – | – | – |
| CC(C)Oc1cccc(NC(=O)c2c(O)n(-c3ccccc3)c(=S)n(-c3ccccc3)c2=O)c1 | – | – | > 60 min | > 120 min | – | – | – |
| CC(F)(F)c1cccc(NC(=O)c2c(O)n(-c3ccccc3)c(=S)n(-c3ccccc3)c2=O)c1 | – | – | > 60 min | > 120 min | – | – | – |
| O=C(Nc1cccc(C(F)F)c1)c1c(O)n(-c2ccccc2)c(=S)n(-c2ccccc2)c1=O | Active | 238 µM | > 60 min | > 120 min | – | – | – |
| O=C1NC(=S)NC(=O)C1C(=O)Nc1ccccc1 [MERBARONE] | – | – | – | – | 40 µM | – | – |
| O=C(Nc1cccc(OC(F)(F)F)c1)c1c(O)n(-c2ccccc2)c(=S)n(-c2ccccc2)c1=O | Active | 224 µM | > 60 min | > 120 min | – | 400 ng/mL | 400 ng/mL |
